Compounds with a hit are over-represented: about 1.8% of the library has one in this group of screens.
M4 PAM: CHRM4 positive allosteric modulation; P08173; CHO-K1 hM4/Gqi5, Fluo-8 calcium fluorescence, ACh EC20; 0% = ACh EC20, 100% = maximal ACh; activation, % at 3 µM; AID 624126; 360,000 compounds, 0.4% hits;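 active = activation above its plate's cutoff, the mean activation of sample wells plus 3 SD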
Target sequence (P08173 whole entry, looked up): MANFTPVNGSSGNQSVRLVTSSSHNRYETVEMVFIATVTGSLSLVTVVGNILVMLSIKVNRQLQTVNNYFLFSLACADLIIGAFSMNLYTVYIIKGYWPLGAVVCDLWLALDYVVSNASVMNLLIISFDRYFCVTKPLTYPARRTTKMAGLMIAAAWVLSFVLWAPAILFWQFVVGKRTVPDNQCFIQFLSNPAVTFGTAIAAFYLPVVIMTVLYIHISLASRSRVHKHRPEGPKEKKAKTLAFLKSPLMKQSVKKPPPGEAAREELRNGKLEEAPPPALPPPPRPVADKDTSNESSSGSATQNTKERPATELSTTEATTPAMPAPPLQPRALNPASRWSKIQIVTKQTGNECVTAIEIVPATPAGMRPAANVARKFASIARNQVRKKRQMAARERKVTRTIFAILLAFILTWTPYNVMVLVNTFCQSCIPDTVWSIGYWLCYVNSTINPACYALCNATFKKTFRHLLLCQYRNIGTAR
CHRM4 agonist: CHRM4 agonism in calcium assay; P08173; activation, % at 3 µM; CHO-K1 hM4/Gqi5, Fluo-8 calcium fluorescence; vehicle 0%, full acetylcholine response 100%; 360,000 compounds, 0.14% hits;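 active = activation above the run mean over all test wells plus 3 SD, cut at about 32% in these data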;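 note: peak over basal fluorescence ratio per well then scaled between controls; 0% = DMSO wells and 100% = acetylcholine at EC100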
M5 ag: CHRM5 agonism in calcium assay; P08912; CHO-K1 hM5 cells, Fluo-8 calcium fluorescence; 0% DMSO wells, 100% maximal acetylcholine response; activation, % at 3 µM; 360,000 compounds, 0.19% hits; AID 624037;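 active = activation above the run's mean over test compounds plus 3 SD, cut at about 23% in these data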;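 note: signal is peak over basal fluorescence ratio across the kinetic read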
CHRM4 antagonist: blocks acetylcholine activation of human M4 receptor. 360,000 compounds, 0.73% hits. inhibition, % at 3 µM. AID 624125. CHO-hM4 cells, ACh EC80, Fluo-8 calcium fluorescence. P08173;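 active = inhibition above its plate's cutoff, the mean inhibition of sample wells plus 3 SD, cut at about 27% in these data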;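 note: 0% = acetylcholine EC80 with DMSO and 100% = DMSO without agonist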
CHRM5 PAM: potentiates acetylcholine response at human M5 receptor | activation, % at 3 µM | 360,000 compounds, 0.3% hits | CHO-K1 hM5, Fluo-8 calcium, ACh EC20 PAM; 0% = ACh EC20, 100% = ACh EC100 | AID 624038;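 active = activation above the run cutoff, the mean activation of all test compounds plus 3 SD, cut at about 18% in these data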
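system = human M5 receptor in CHO-K1 cells | compound = one concentration, 3 µM final (nominal) | schedule = Post-acetylcholine fluorescence recording 140 s | signal = Fluo-8 calcium dye fluorescence, kinetic read | benchmarks = low control EC20 acetylcholine (0%), high control EC100 acetylcholine (100%) | repeats = singlicate, one well per test compound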
M5 antag: antagonists of human muscarinic M5 receptor (CHRM5). CHO-hM5 cells, Fluo-8 calcium fluorescence, ACh EC80. AID 624040. inhibition, % at 3 µM. 360,000 compounds, 0.59% hits. P08912;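 active = inhibition above a per-plate cutoff, the mean of that plate's test compounds plus 3 SD, cut at about 27% in these data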;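 note: 0% = acetylcholine EC80 with DMSO and 100% = DMSO without agonist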
* hit, by the source's call.

SMILES	M4 PAM	CHRM4 agonist	M5 ag	CHRM4 antagonist	CHRM5 PAM	M5 antag
CCn1c2ccccc2nc2cc3c(cc21)c(Cl)c(=O)c1ccccc13	-4	1	1	-5	1	2
CCCCCCn1c(=O)[nH]c2nc3cc(N)c(C)cc3nc2c1=O	-14	37*	104*	26	-24	37*
CCOC(=O)c1ccc2ncc(C(=O)OCC)c(NCCCN3CCOCC3)c2c1	5	1	-2	3	5	-3
O=S(=O)(/C=C/C=C/S(=O)(=O)c1ccccc1)c1ccccc1	-6	6	7	43*	6	2
COc1cccc2c1C(=O)c1c(O)c3c(c(O)c1C2=O)C[C@@](O)(C(=O)CO)C[C@@H]3O[C@H]1C[C@H](N)[C@@H](O)[C@H](C)O1	-1	8	5	8	-3	10
CC(C)N1CCC(N2CCN(Cc3cc(F)ccc3-n3cccn3)CC2CCO)CC1 (configuration not stated)	18	1	-9	-18	22*	-7
COc1ccc(S(=O)(=O)N2CCC(C(=O)N[C@@H](C)C(=O)NC3CCCC3)CC2)cc1	2	1	2	0	32*	19
COc1ccc(Cn2ccnc2)cc1[N+](=O)[O-]	-2	1	-4	3	1	-6
CC(=O)OC[C@@H]1CN(Cc2ccccc2)C[C@H](n2cnc3c(Nc4ccccc4)ncnc32)O1	-4	13	2	-6	-4	7
CCOC(=O)C1CCN(S(=O)(=O)c2cn(C)c(=O)n(C)c2=O)CC1	-13	1	-1	32*	-11	10
COc1ccc(Cl)cc1-c1cc(C(=O)N[C@H](C)c2ccccc2)[nH]n1	-7	3	-8	7	-16	27
CCn1c(N)c(C(=O)Nc2ccccc2C(=O)OC)sc1=S	37*	1	-1	-14	8	3
C=C1c2ccccc2NC(=O)N1c1ccc(C)cc1	2	0	-3	9	-1	-3
Cn1c(Cc2ccccc2)nnc1SCC(=O)N1CCCCC1	11	-1	-1	95*	2	-2
Cc1ccc(C(C)n2cc(C(=O)NCc3cccnc3)nn2)cc1 (configuration not stated)	11	3	5	-6	18*	-6
c1ccc(COc2ncnc3c2ncn3CCCN2CCN(Cc3cccc4ccccc34)CC2)cc1	-13	23	-1	-13	-6	0
O=C(CC[C@H]1O[C@@H](n2ccc(=O)[nH]c2=O)[C@H](O)[C@@H]1O)NCc1ccccc1	4	1	2	2	-3	2
CCC(CO)Nc1ccn2nc(-c3cccc(Cl)c3)cc2n1 (configuration not stated)	-1	5	0	-5	-8	8
COC(=O)c1ccc(OCCN2CCCCCC2)cc1	-18	0	-10	19	-5	7
CCOc1ccc(NC(=O)Nc2ccc3nsnc3c2)cc1	-12	17	6	2	-23	33*
CC(C)OC(=O)c1c(NC(=O)CCC(=O)O)sc2c1CCCCC2	21*	1	-2	16	16	-1
COC(=O)C1=C(C)NC2=C(C(=O)CCC2)C1c1ccc(-c2ccsc2C(=O)OC)o1 (configuration not stated)	-29	37*	9	4	-12	12
CCn1c(C)c(C(C)=O)c(N2CCN(c3ccc(F)cc3)CC2)nc1=S	11	2	-6	5	14	2
CCOC(=O)CSc1nc(C)c2ccccc2n1	-4	0	0	4	-2	5
NC(=O)c1c(N)[nH]c(C(=O)c2ccccc2)c1-c1ccccc1Br	4	7	-1	-11	-4	6
SMILES	M4 PAM	CHRM4 agonist	M5 ag	CHRM4 antagonist	CHRM5 PAM	M5 antag
S=c1[nH]nc(-c2ccco2)n1-c1cccc2ccccc12	6	1	2	5	46*	13
O=C(Nc1ccccc1)Nc1cc(OCC(F)(F)F)cc(OCC(F)(F)F)c1	-16	12	1	10	-18	47*
C=CCC1(CC=C)CCCN1C(=O)c1cc(COc2ccc(C)nc2)on1	-10	21	3	20	-15	51*
CN(C)c1ccc(/C=C2\Oc3ccc(C#Cc4cccc(N)c4)cc3C2=O)cc1	-21	96*	67*	14	-27	33*
O=C(NC1CCCC1)C1C(c2ccc(C(F)(F)F)cc2)=Nc2ccccc2N1C(=O)c1cccc2ccccc12 (configuration not stated)	3	3	-2	-5	2	-8
CCOC(=O)c1sc2nc(OCc3cccnc3)cc(C)c2c1N	32*	2	-3	2	5	-3
COc1ccc(CCn2c(C3CCCCC3)nc3c(c(=O)c4ccccc4n3C)c2=O)cc1	-14	45*	10	1	-8	8
CN(C)c1nc(OCCOC(=O)c2ccccc2)nc(N(C)C)n1	1	0	26*	2	-5	-6
COCCOC(=O)N1CCCCC1c1cc(C(=O)Nc2cccc3c2CCCC3)no1 (configuration not stated)	6	3	-2	-4	0	2
CCN(CC)CCN1C(=O)C(=O)/C(=C(/O)c2c(C)[nH]c(C(=O)OC)c2C)C1c1ccccc1 (configuration not stated)	30*	1	-2	1	3	4
O=C(COC(=O)C1COc2ccccc2O1)Nc1cccc(Cl)c1 (configuration not stated)	0	1	-1	6	-7	18
CN1CCC(Oc2ccccc2Sc2ccc(C(F)(F)F)cc2)CC1	-6	1	-9	6	-20	14
